Tests used:
Cholinesterase = Cholinesterase (Homo sapiens, UniProt P06276); experiment: Inhibition of human serum BuchE after 20 mins by Ellman's method
Acetylcholinesterase = Acetylcholinesterase (Homo sapiens, UniProt P22303); experiment: Inhibition of human recombinant AchE after 20 mins by Ellman's method
[1] = Inhibition of Amyloid beta 25-35 fibril formation
Outline: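 In vitro assay of Aβ25-35 fibril formation read by UV-vis measurements, with electron microscopy also used. IC50 is the inhibitor concentration that lowers fibril formation to 50% of the untreated control value.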

[2] = Lipophilicity, log P of the compound; format: physicochemical; details: octanol/water
SH-SY5Y [3] = experiment: Neuroprotective effect against Amyloid beta 25-35-induced neurotoxicity in human SH-SY5Y cells assessed as neuronal viability at 10 to 30 uM after 3 hrs by MTT assay; format: functional
Outline: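 SH-SY5Y cells were exposed 3 h to 10 µM Aβ25-35 peptide, with or without varied compound concentrations. Viability was measured by MTT and expressed as percentage of control cells, as mean ± SD of three independent experiments. Comparison was against the untreated sample by ANOVA with Dunnett post hoc test.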

SH-SY5Y [4] = experiment: Neuroprotective effect against Amyloid beta 25-35-induced neurotoxicity in human SH-SY5Y cells assessed as neuronal viability after 3 hrs by MTT assay; format: functional, cell-based
Outline: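 Human neuronal-like SH-SY5Y cells were incubated 3 h with 10 µM Aβ25-35 peptide, with or without compound at 1-30 µM. Viability was read by colorimetric MTT assay. IC50 is the concentration giving 50% inhibition of peptide toxicity, as mean ± SD of at least two independent experiments.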

Sequence of Cholinesterase (P06276 whole entry): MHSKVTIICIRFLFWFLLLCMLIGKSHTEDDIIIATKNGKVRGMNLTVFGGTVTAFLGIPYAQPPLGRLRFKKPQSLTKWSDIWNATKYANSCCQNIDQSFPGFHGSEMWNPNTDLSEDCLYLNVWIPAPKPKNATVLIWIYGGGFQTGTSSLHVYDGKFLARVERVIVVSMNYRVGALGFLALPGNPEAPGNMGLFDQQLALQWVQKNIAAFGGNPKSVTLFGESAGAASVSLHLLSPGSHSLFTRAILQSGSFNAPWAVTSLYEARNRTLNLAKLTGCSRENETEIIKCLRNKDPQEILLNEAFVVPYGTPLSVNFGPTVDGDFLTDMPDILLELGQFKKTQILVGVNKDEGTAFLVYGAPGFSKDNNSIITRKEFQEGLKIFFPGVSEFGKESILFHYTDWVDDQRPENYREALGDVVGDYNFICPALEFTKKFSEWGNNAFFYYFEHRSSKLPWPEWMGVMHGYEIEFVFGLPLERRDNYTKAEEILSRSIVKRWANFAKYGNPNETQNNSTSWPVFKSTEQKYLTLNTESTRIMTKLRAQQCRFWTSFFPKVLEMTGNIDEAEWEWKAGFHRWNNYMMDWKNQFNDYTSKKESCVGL
Sequence of Acetylcholinesterase (P22303 whole entry): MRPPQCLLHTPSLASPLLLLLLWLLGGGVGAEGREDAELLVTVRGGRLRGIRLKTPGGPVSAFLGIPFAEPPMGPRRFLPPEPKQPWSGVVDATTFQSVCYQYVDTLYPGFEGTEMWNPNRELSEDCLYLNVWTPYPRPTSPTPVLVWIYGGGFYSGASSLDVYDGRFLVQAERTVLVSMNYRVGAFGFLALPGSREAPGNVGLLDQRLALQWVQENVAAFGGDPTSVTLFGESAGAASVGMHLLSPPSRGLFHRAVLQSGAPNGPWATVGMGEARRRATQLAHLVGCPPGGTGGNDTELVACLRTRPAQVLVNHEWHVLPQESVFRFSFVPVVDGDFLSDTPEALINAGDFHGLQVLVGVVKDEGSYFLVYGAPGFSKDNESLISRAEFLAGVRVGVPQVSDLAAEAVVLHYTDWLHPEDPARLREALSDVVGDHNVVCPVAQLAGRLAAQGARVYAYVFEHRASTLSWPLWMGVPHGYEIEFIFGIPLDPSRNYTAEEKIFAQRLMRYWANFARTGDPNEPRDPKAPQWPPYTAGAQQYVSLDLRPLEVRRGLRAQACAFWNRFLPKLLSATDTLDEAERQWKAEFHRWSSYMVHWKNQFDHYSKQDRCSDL

Row | SMILES | IC50 (Cholinesterase) [µM] | IC50 (Acetylcholinesterase) [µM] | IC50 [1] [µM] | logP [2] | Activity (SH-SY5Y [3]) [%] | IC50 (SH-SY5Y [4]) [µM]
1 | COc1ccc(C(=O)c2c(-c3ccc(OCCCCCCCN(C)Cc4ccccc4)cc3)oc3ccccc23)cc1 | 89.1 | 281 | – | – | – | –
2 | COc1cccc(C(=O)c2c(-c3ccc(OCCCCCCCN(C)Cc4ccccc4)cc3)oc3ccccc23)c1 | 21.7 | 127 | – | – | – | –
3 | Cc1ccc(C(=O)c2c(-c3ccc(OCCCCCCCN(C)Cc4ccccc4)cc3)oc3ccccc23)cc1 | 1.82 | 10.5 | 13 | – | – | –
4 | CN(CCCCCCCOc1ccc(-c2cc3ccccc3o2)cc1)Cc1ccccc1 | 0.28 | 32.6 | 7 | 6.8 | – | –
5 | COc1ccc(C(=O)c2c(-c3ccc(OCCCCCCCN(C)Cc4ccccc4)cc3)oc3ccccc23)cc1OC | 74.1 | 177 | – | – | – | –
6 | Cc1cccc(C(=O)c2c(-c3ccc(OCCCCCCCN(C)Cc4ccccc4)cc3)oc3ccccc23)c1 | 40.9 | 127 | – | – | – | –
7 | CN(CCCCCCCOc1ccc(-c2oc3ccccc3c2C(=O)c2ccccc2)cc1)Cc1ccccc1 | 38.1 | 40.7 | 12.5 | 8 | 63 | 5.6
8 | CC(=O)c1c(-c2ccc(OCCCCCCCN(C)Cc3ccccc3)cc2)oc2ccccc12 | 1.83 | 17.4 | – | – | – | –
9 | COc1cc(/C=C/C(=O)CC(=O)/C=C/c2ccc(O)c(OC)c2)ccc1O [CURCUMIN] | – | – | 10 | – | – | –

Source: ChEMBL document CHEMBL1150277, “Benzofuran-based hybrid compounds for the inhibition of cholinesterase activity, beta amyloid aggregation, and abeta neurotoxicity” (J Med Chem, 2008)
